Measured values: ChEMBL document CHEMBL2406966, “Structure and Property Based Design of Pyrazolo[1,5-a]pyrimidine Inhibitors of CK2 Kinase with Activity in Vivo” (ACS Med Chem Lett, 2013)
Values after ≈ are worked out from the molar mass of the structure shown. Active and inactive are the calls of the source. No cut-off for these calls is given here.

Tests used:
Mus musculus [1] = assay: In vivo inhibition of CK2 in human DLD2 cells xenografted in mouse assessed as inhibition of AKT phosphorylation at Ser129 at 10 mg/kg, po measured at 24 hrs by Western blot analysis; format: functional, organism-based; parameters: dose 10 mg/kg
In short: (§1)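 Mice bearing DLD-1 xenografts overexpressing AKT1 received a single oral dose (10 or 12.5 mg/kg). Tumour cell lysates were taken at 3, 8 and 24 h post-dose and probed for pAKT S129 by Western blot.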

[2] = Aqueous solubility of the compound in phosphate buffer at pH 7.4 after 24 hrs; format: physicochemical
[3] = target: Dual specificity tyrosine-phosphorylation-regulated kinase 1A (Homo sapiens) (UniProt Q13627); assay: Inhibition of Dyrk-1 (unknown origin) assessed as residual activity at 0.1 uM/L relative to control
In short: (§2)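 KINOMEscan competition binding panel measuring displacement of an immobilized, active-site-directed ligand. Test concentration was 0.1 μM/L. Read-out was residual activity as % of DMSO control.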

[4] = target: Death-associated protein kinase 1 (Homo sapiens) (UniProt P53355); assay: Inhibition of Dapk-1 (unknown origin) assessed as residual activity at 0.1 uM/L relative to control; in short: as §2
[5] = target: T1, Dual specificity tyrosine-phosphorylation-regulated kinase 2 (Homo sapiens) (UniProt Q92630); assay: Inhibition of Dyrk-2 (unknown origin) assessed as residual activity at 0.1 uM/L relative to control; in short: as §2
T1 sequence (whole entry): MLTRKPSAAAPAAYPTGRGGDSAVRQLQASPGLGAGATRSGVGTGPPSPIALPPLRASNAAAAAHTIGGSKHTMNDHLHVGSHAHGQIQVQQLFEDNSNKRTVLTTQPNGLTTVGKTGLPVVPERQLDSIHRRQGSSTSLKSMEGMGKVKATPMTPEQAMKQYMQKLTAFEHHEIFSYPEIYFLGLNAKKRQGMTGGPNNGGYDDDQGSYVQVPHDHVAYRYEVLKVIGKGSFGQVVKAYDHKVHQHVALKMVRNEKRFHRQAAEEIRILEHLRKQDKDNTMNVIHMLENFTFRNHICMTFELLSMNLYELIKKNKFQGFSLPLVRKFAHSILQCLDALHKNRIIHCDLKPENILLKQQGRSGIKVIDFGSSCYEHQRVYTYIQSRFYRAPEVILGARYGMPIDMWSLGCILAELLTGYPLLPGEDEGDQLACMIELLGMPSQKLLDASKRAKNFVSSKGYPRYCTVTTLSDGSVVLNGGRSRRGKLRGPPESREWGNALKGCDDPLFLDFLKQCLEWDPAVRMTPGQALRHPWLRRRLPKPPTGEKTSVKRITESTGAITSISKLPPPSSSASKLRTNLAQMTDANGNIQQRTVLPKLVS

[6] = target: Death-associated protein kinase 3 (Homo sapiens) (UniProt O43293); assay: Inhibition of Dapk-3 (unknown origin) assessed as residual activity at 0.1 uM/L relative to control
Chain of Death-associated protein kinase 3 (Homo sapiens) (O43293 whole entry, looked up): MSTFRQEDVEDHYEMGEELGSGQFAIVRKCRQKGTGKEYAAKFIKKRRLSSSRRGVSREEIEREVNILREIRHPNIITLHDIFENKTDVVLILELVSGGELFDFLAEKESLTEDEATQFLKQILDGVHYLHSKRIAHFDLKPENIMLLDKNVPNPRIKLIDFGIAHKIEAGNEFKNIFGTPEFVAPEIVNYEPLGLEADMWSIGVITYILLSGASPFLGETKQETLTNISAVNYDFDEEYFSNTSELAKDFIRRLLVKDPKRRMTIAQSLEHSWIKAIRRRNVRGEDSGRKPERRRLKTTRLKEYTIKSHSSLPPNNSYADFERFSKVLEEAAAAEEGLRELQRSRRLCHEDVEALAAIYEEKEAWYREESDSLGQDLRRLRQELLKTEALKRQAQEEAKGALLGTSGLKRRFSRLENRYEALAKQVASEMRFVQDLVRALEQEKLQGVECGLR
In short: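 Kinome-wide competition binding panel: measures the compound's ability to compete with an immobilized, active-site-directed ligand for kinase binding. Inhibitor tested at 0.1 μM/L. Read-out is residual activity as a percentage of the DMSO control.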

physchem = conditions: octanol/water, pH 7.4
[7] = target: Homeodomain-interacting protein kinase 2 (Homo sapiens, UniProt Q9H2X6); assay: Inhibition of Hipk-2 (unknown origin)
Chain of Homeodomain-interacting protein kinase 2 (Q9H2X6 whole entry): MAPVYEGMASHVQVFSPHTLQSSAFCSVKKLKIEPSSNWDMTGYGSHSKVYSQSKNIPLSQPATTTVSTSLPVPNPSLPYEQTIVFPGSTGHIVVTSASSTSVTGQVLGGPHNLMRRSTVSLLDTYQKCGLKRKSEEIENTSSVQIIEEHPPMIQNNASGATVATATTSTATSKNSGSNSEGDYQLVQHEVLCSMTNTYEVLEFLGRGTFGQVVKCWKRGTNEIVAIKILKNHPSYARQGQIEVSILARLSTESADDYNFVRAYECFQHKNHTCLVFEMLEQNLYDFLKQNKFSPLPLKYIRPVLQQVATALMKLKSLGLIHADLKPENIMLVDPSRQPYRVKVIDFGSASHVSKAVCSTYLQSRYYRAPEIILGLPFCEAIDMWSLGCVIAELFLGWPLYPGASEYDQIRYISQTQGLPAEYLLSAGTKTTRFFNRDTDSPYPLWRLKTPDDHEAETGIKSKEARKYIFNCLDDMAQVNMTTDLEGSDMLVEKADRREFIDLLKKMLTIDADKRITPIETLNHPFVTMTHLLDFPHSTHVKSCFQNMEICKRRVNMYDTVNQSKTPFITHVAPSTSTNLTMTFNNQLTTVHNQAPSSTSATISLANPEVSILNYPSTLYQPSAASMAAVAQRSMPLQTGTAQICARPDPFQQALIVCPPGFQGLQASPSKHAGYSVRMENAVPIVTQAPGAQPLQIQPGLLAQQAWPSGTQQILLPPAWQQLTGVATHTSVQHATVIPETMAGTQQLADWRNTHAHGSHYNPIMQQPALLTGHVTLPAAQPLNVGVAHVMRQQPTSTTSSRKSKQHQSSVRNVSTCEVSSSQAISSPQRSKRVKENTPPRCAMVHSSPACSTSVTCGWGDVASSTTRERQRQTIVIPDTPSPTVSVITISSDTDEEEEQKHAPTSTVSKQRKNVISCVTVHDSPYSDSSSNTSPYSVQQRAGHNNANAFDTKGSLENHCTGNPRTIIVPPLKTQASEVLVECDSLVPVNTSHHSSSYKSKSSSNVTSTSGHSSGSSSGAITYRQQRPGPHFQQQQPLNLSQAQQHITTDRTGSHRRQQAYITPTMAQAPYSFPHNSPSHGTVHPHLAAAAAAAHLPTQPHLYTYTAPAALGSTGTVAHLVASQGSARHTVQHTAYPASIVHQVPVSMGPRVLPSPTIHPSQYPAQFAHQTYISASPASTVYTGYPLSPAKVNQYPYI

[8] = target: Cyclin-dependent kinase 2 (Homo sapiens, UniProt P24941); assay: Inhibition of CDK2 (unknown origin)
[9] = target: Death-associated protein kinase 2 (Homo sapiens) (UniProt Q9UIK4); assay: Inhibition of Dapk-2 (unknown origin) assessed as residual activity at 0.1 uM/L relative to control; in short: as §2
Mus musculus [10] = assay: In vivo inhibition of CK2 in human DLD2 cells xenografted in mouse assessed as inhibition of AKT phosphorylation at Ser129 at 10 mg/kg, po measured up to 24 hrs by ELISA; format: functional, organism-based; parameters: dose 10 mg/kg
In short: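 DLD-1 AKT1-overexpressing xenograft mice received a single oral dose of 10 mg/kg. pAKT S129 in tumour cell lysates was quantified by ELISA over time and plotted against plasma drug concentration.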

[11] = Antitumor activity against human DLD2 cells xenografted in mouse assessed as tumor growth inhibition at 5 mg/kg, po bid after 14 days relative to control; format: functional; conditions: DLD2, 336 h, read-out: TGI
[12] = target: Glycogen synthase kinase-3 beta (Homo sapiens, UniProt P49841); assay: Inhibition of GSK3beta (unknown origin)
[13] = target: Homeodomain-interacting protein kinase 3 (Homo sapiens) (UniProt Q9H422); assay: Inhibition of Hipk-3 (unknown origin) assessed as residual activity at 0.1 uM/L relative to control; in short: as §2
Chain of Homeodomain-interacting protein kinase 3 (Homo sapiens) (Q9H422 whole entry, looked up): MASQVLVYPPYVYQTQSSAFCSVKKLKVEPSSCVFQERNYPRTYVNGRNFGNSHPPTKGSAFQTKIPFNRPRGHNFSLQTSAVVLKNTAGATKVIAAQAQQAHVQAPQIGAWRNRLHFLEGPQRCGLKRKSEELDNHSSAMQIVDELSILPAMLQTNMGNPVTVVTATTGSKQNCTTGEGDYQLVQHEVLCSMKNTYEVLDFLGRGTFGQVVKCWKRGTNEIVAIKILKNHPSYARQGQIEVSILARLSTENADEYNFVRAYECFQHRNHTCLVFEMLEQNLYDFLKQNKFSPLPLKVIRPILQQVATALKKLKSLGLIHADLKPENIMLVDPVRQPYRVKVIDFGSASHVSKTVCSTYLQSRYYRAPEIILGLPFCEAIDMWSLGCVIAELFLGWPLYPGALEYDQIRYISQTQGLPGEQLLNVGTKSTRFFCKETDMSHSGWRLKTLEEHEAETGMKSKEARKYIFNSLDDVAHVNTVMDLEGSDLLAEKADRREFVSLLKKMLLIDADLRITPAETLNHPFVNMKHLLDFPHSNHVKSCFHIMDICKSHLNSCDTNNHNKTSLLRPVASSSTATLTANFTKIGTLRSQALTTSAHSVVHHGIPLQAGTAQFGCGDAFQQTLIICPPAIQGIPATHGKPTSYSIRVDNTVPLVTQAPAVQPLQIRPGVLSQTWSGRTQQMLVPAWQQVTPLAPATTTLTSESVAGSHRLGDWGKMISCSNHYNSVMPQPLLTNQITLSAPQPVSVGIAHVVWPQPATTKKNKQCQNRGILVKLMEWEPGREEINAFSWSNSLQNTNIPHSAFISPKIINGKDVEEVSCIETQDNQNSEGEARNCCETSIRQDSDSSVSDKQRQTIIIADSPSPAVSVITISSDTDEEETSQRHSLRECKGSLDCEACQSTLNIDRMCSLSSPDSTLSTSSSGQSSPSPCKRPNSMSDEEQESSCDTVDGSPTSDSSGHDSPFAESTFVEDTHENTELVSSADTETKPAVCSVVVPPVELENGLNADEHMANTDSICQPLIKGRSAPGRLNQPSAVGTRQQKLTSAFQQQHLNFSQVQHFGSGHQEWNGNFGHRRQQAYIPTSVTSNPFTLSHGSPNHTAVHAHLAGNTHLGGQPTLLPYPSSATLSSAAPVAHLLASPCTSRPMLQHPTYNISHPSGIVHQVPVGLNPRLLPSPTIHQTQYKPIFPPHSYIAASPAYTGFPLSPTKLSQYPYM

[14] = target: T2, Dual specificity tyrosine-phosphorylation-regulated kinase 3 (Homo sapiens, UniProt O43781); assay: Inhibition of Dyrk-3 (unknown origin)
T2 sequence (O43781 whole entry): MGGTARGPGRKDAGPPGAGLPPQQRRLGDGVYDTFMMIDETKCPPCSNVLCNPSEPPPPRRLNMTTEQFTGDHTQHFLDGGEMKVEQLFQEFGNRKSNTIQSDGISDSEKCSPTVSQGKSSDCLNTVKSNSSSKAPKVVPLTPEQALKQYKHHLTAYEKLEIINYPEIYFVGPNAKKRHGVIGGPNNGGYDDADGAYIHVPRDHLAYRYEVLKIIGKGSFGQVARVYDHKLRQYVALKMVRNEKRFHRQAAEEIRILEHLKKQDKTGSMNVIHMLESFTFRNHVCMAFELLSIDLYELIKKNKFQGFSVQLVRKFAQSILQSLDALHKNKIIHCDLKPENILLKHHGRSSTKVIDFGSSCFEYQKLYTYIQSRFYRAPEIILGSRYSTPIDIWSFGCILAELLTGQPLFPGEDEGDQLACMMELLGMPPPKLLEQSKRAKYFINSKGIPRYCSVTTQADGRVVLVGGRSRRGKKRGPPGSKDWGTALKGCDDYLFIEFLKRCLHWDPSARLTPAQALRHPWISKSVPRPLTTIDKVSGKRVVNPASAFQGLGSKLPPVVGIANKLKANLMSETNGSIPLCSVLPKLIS

[15] = Fraction unbound in human plasma at 10 uM by equilibrium dialysis method; format: ADME, cell-free
[16] = target: Homeodomain-interacting protein kinase 1 (Homo sapiens) (UniProt Q86Z02); assay: Inhibition of Hipk-1 (unknown origin) assessed as residual activity at 0.1 uM/L relative to control; in short: as §2
Chain of Homeodomain-interacting protein kinase 1 (Homo sapiens) (Q86Z02 whole entry, looked up): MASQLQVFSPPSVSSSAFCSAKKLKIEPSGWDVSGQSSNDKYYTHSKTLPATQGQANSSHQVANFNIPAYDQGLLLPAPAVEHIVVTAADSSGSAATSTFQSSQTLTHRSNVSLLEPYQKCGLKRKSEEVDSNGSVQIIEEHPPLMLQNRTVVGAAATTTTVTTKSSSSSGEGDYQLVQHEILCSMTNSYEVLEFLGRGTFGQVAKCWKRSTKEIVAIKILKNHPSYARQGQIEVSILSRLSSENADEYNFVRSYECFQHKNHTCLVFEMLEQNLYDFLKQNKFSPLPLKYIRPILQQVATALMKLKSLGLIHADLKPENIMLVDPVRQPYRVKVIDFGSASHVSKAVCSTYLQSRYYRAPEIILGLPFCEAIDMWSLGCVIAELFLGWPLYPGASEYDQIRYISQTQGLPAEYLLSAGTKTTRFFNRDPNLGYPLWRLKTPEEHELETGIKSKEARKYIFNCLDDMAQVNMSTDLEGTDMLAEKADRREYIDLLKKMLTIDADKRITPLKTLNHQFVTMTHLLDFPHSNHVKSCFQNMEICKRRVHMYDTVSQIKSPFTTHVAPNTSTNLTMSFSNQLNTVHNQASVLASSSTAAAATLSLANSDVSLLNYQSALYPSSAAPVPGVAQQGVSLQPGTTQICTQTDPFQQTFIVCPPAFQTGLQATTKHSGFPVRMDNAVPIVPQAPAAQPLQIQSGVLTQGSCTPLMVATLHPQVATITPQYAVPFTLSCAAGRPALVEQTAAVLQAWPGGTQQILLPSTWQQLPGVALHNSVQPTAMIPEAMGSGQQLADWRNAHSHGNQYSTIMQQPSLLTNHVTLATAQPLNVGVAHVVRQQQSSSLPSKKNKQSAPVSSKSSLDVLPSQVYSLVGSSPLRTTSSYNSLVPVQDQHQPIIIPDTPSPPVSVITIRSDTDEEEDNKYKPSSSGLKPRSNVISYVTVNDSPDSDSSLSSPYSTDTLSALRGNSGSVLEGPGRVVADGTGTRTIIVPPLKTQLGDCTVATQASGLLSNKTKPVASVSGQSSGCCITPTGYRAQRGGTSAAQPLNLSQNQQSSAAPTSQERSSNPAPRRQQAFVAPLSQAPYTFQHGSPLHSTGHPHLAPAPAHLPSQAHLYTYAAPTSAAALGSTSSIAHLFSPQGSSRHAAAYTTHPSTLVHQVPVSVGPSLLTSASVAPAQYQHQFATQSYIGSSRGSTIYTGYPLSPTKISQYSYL

[17] = target: Serine/threonine-protein kinase pim-3 (Homo sapiens, UniProt Q86V86); assay: Inhibition of PIM3 (unknown origin)
Mus musculus [18] = assay: In vivo inhibition of CK2 in human DLD2 cells xenografted in mouse assessed as inhibition of AKT phosphorylation at Ser129 at 10 mg/kg, po measured at 3 to 8 hrs by Western blot analysis; format: functional, organism-based; parameters: dose 10 mg/kg; in short: as §1
[19] = Plasma half life in rat at 10 mg/kg, po; format: ADME, organism-based; parameters: dose 10 mg/kg, route oral
In short: (§3)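 Rats were given a single oral dose of 10 mg/kg. Plasma pharmacokinetics yielded bioavailability (F, %), half-life (h) and clearance (mL/min/kg).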

HCT-116 = assay: Growth inhibition of human HCT116 cells after 72 hrs by Alamar blue assay; format: functional; conditions: HCT-116, 72 h
[20] = Antitumor activity against human DLD2 cells xenografted in mouse assessed as tumor growth inhibition at 10 mg/kg, po qd after 14 days relative to control; format: functional; conditions: DLD2, 336 h, read-out: TGI
[21] = Intrinsic clearance in rat liver microsomes; format: ADME, Microsome; conditions: read-out: CLH
In short: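 Incubation with rat liver microsomes; intrinsic clearance reported in μL/min/mg.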

[22] = Cmax in po dosed rat; format: ADME, organism-based; parameters: route oral; conditions: in vivo
MDR1 [23] = assay: Efflux ratio of apparent permeability across apical to basolateral side in porcine LLC cells expressing MDR1; format: ADME, cell-based, Sus scrofa; conditions: pig, LLC-PK1
In short: (§4)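 MDR1-expressing LLCK cell monolayers. Apical-to-basolateral apparent permeability (Papp) measured in cm/s; efflux ratio also determined.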

[24] = target: Casein kinase II subunit alpha (Homo sapiens, UniProt P68400); assay: Inhibition of N-terminal His6X-tagged recombinant human full length casein kinase-2alpha expressed in SF21 cells using BODIPY-FL-RRRDDDSDDD-CONH2 as substrate preincubated for 20 mins measured after 90 mins by mobility shift assay
Chain of Casein kinase II subunit alpha (P68400 whole entry): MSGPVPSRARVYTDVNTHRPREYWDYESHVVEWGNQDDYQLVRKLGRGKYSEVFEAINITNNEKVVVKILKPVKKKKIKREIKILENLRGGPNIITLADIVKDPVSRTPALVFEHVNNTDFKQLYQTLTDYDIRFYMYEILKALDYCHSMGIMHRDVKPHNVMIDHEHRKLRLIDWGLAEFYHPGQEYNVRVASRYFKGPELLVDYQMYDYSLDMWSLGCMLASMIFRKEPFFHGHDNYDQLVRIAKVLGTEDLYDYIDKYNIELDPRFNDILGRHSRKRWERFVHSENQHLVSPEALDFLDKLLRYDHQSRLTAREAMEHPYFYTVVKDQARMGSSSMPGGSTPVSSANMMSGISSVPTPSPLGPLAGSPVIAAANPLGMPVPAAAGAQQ

MDR1 [25] = assay: Apparent permeability across apical to basolateral side in porcine LLC cells expressing MDR1; format: ADME, cell-based, Sus scrofa; conditions: pig, LLC-PK1; in short: as §4
[26] = Inhibition of casein kinase-2 (unknown origin); parameters: species or system Homo sapiens
In short: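 Recombinant human full-length CK2α phosphorylating a synthetic peptide substrate, run at Km ATP concentration.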

cells = conditions: Homo sapiens, HCT-116
[27] = target: Voltage-gated inwardly rectifying potassium channel KCNH2 (Homo sapiens, UniProt Q12809); assay: Binding affinity to human ERG expressed in CHO cells by IonWorks assay
[28] = Oral bioavailability in rat at 10 mg/kg; format: ADME, organism-based; conditions: in vivo; in short: as §3
[29] = Clearance in rat at 10 mg/kg, po; format: ADME, organism-based; parameters: dose 10 mg/kg, route oral; conditions: in vivo; in short: as §3

CC(=O)Nc1cc(Nc2cc(NC3CC3)n3ncc(C#N)c3n2)ccc1C
inhibition (Mus musculus [1]): inactive
solubility at 24 h [2]: 8 µM (≈ 2.89 µg/mL)
Activity [3]: 43%
Activity [4]: 21%
Activity [5]: 18%
Activity [6]: 22%
logD at 5 h (physchem): 2.4
IC50 [7]: 40 nM
IC50 [8]: 7200 nM
Activity [9]: 43%
inhibition (Mus musculus [10]): Active
inhibition in vivo at 5 mg/kg [11]: 37%
IC50 [12]: 2600 nM
Activity [13]: 39%
IC50 [14]: 70 nM
fraction unbound at 10 µM [15]: 0.08
Activity [16]: 38%
IC50 [17]: 150 nM
inhibition (Mus musculus [18]): Active
half-life [19]: 2.6 h
GI50 (HCT-116): 81 nM
inhibition in vivo at 10 mg/kg [20]: 28%
microsomal CLint [21]: 15 µL/min/mg

CC(=O)Nc1cc(Nc2cc(Nc3ccn(CCN4CCCC4)n3)n3ncc(C#N)c3n2)ccc1C
solubility at 24 h [2]: 3 µM (≈ 1.45 µg/mL)
logD at 5 h (physchem): 2.5
Cmax [22]: < 100 nM
efflux ratio (MDR1 [23]): 100
GI50 (HCT-116): 100 nM
IC50 [24]: < 3 nM
microsomal CLint [21]: 65 µL/min/mg
Papp A→B (MDR1 [25]): 0.2 ×10⁻⁶ cm/s

CC(=O)Nc1cc(Nc2cc(NC3CC3)n3nccc3n2)ccc1C
IC50 [26]: 270 nM
IC50 (cells): > 3300 nM

CC(=O)Nc1cc(Nc2cc(NC3COC3)n3ncc(C#N)c3n2)ccc1C1CC1
IC50 [27]: > 33000 nM
solubility at 24 h [2]: 11 µM (≈ 4.44 µg/mL)
logD at 5 h (physchem): 2.2
bioavailability [28]: 47%
fraction unbound at 10 µM [15]: 0.2
half-life [19]: 1.4 h
GI50 (HCT-116): 59 nM
CL/F [29]: 23 mL/min/kg
IC50 [24]: < 3 nM
microsomal CLint [21]: < 4 µL/min/mg
IC50 (cells): 6 nM
